Pf Dd2 inh = inhibitors of Plasmodium falciparum Dd2 growth. 94,000 compounds, 2.3% hits. AID 1159554. P. falciparum Dd2 growth, SYBR Green, 72 h; active compounds read low. activity change, % at 10 µM; in the data active = activity change below about -80%; inconclusive = no clear call, values can overlap the other calls
GASC1 inh = inhibitors of human demethylase GASC-1 KDM4C | GST-KDM4C 2-372, H3K9me3 peptide, LANCE TR-FRET | Q9H3R0 | 96,000 compounds, 0.15% hits | inhibition, % at 12.5 µM | AID 720574;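 active = mean replicate inhibition above about 25%, with at least 55% of replicates also reaching it, limit read from the data, passing the limit was not always enough; inconclusive = only one of those two conditions met; inactive = neither condition met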
Target sequence (Q9H3R0 2-372 limits assumed): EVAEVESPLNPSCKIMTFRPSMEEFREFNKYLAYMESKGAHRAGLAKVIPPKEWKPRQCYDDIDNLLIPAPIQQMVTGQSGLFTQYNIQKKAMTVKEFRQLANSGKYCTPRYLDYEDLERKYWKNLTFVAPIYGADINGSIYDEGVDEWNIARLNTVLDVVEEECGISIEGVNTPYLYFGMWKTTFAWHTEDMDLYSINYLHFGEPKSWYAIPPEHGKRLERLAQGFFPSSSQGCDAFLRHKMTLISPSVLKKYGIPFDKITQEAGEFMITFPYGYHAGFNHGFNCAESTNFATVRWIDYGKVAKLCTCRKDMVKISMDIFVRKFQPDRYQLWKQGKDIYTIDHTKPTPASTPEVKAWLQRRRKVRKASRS
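Assay system: GST-GASC-1 enzyme fragment 2-372 | Amount: 10 nM enzyme | Medium: HEPES buffer, pH 7.5, plus ascorbate | Reagent: H3K9me3 peptide substrate, Fe(II), 2-oxoglutarate | Doses: Single-point compound screen | Incubation: 30 min demethylation and 1 h detection at room temperature | Measured by: LANCE TR-FRET, excitation 340 nm, emissions 618 and 671 nm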
IDH1 R132H inh = IDH1 R132H (human) inhibition; IDH1 R132H reductase, diaphorase/resazurin fluorescence, 60 min; O75874; inhibition, % at 10 µM; 70,000 compounds, 0.18% hits; AID 624101; in the data active = inhibition above about 34%; inconclusive = no clear call, values can overlap the other calls; inactive = below about 11%
T cruzi growth-1 = T. cruzi proliferation inhibition; T. cruzi beta-gal in NIH3T3, GalScreen luminescence, 90 h; inhibition, % at 8.34 µM; 77,000 compounds, 5.9% hits; AID 624255;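 active = mean inhibition above about 93%, with at least 55% of replicates each passing it, limit read from the data, passing the limit was not always enough; inconclusive = only one of those two conditions holds; inactive = neither condition holds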
T cruzi growth-2 = blocks T. cruzi growth in NIH3T3 host cells. shares compounds with T cruzi growth-1. T. cruzi beta-gal in NIH3T3, GalScreen luminescence, 90 h. inhibition, % at 8.35 µM. 5,600 compounds, 72% hits. AID 651739;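 active = mean replicate inhibition above about 95% and at least 55% of replicates individually reaching it, limit read from the data; inconclusive = only one of the two criteria is met; inactive = neither criterion is met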
T cruzi growth-3 = Trypanosoma cruzi proliferation inhibition; 5,600 compounds, 21% hits; AID 651740; T. cruzi beta-gal in NIH3T3, GalScreen luminescence, 90 h; shares compounds with T cruzi growth-1; inhibition, % at 2.09 µM;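 active = mean inhibition above about 95%, with at least 55% of replicates also reaching it, limit read from the data; inconclusive = meets just one of the two conditions; inactive = meets neither condition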
3T3 cytotox = NIH/3T3 (mouse) viability loss | 5,600 compounds, 14% hits | cytotoxicity (signal decrease), % at 8.35 µM | NIH/3T3 viability, CellTiter-Glo ATP luminescence, 90 h | shares compounds with T cruzi growth-1 | AID 651742;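 active = mean signal decrease across replicates above about 35% based on untreated-well scatter, with enough replicates individually passing, limit read from the data; inconclusive = no rule stated though some were filed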
NIH3T3 tox 2 = cytotoxicity in mouse NIH/3T3 fibroblasts. shares compounds with T cruzi growth-1. AID 651744. NIH/3T3 viability, CellTiter-Glo ATP luminescence, 90 h. 5,600 compounds, 56% hits. inhibition, % at 24.9 µM;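 active = mean loss of cell viability signal at or above a set limit, and enough replicates individually reaching it; inconclusive = meets only the mean limit or only the replicate share; inactive = meets neither condition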
Hits are given with their value. Compounds with a hit are over-represented: about 5.8% of the library has one in this group of screens.

C[C@H]1CN([C@@H](C)CO)C(=O)c2cccc(NC(=O)CCCCCC(=O)Nc3ccccc3N)c2O[C@@H]1CN(C)S(=O)(=O)c1ccc(Cl)cc1 was read as Pf Dd2 inh inconclusive, GASC1 inh inactive, IDH1 R132H inh inactive, T cruzi growth-1 105.9, T cruzi growth-2 104.5, T cruzi growth-3 inactive, 3T3 cytotox inactive and NIH3T3 tox 2 inactive.
For COCC#Cc1ccc([C@@H]2[C@H](CO)N3CCCCN(Cc4cncnc4)C[C@@H]23)cc1 the results were Pf Dd2 inh inactive, GASC1 inh inactive, T cruzi growth-1 inconclusive, T cruzi growth-2 inconclusive, T cruzi growth-3 inactive, 3T3 cytotox inactive and NIH3T3 tox 2 inactive.
C[C@@H]1CN([C@H](C)CO)C(=O)Cc2cc(N(C)C)ccc2O[C@H]1CN(C)Cc1ccc(C(F)(F)F)cc1 was read as Pf Dd2 inh inactive, GASC1 inh inactive, IDH1 R132H inh inactive, T cruzi growth-1 108, T cruzi growth-2 inactive, T cruzi growth-3 inactive, 3T3 cytotox inactive and NIH3T3 tox 2 inactive.
O=C(c1cccc(F)c1)N1CCCCN2[C@@H](CO)[C@@H](c3ccc(-c4ccc(F)cc4)cc3)[C@@H]2C1 was read as Pf Dd2 inh inactive and T cruzi growth-1 inactive.
For N#C[C@H]1[C@@H](c2ccc(C#Cc3cccc(F)c3)cc2)[C@@H](CO)N1C(=O)C1CCCC1 the results were Pf Dd2 inh inactive, GASC1 inh inactive and T cruzi growth-1 inactive.
CO[C@H](CN(C)S(=O)(=O)c1ccc(F)cc1)[C@H](C)CN(Cc1ccccc1Cl)[C@@H](C)CO was read as Pf Dd2 inh inactive, GASC1 inh inactive, IDH1 R132H inh inactive and T cruzi growth-1 inactive.
`C[C@@H]1CN([C@H](C)CO)C(=O)c2cc(C3=CCCC3)cnc2O[C@H]1CN(C)C(=O)Nc1ccc(F)cc1` gave Pf Dd2 inh inactive, GASC1 inh inactive and T cruzi growth-1 inactive.
`Cc1ccc2ccc(C(Nc3ccccn3)c3ccc(Cl)cc3)c(O)c2n1` (stereo unspecified) gave IDH1 R132H inh inactive.
For C[C@H]1CN([C@@H](C)CO)C(=O)Cc2cc(NC(=O)Nc3ccc4c(c3)OCO4)ccc2O[C@H]1CN(C)CC1CCCCC1 the results were Pf Dd2 inh inactive, GASC1 inh inactive, IDH1 R132H inh inactive and T cruzi growth-1 inactive.
Screening COc1ccc2c3c(n(C)c2c1)[C@H](CO)N(Cc1ccc(Cl)cc1)CC31CN(CC2CC2)C1 returned Pf Dd2 inh inactive and GASC1 inh inactive.
For C[C@H](CO)N1C[C@H](C)[C@H](CN(C)S(=O)(=O)c2ccc(F)cc2)Oc2ncc(C#Cc3ccc(F)cc3)cc2C1=O the results were Pf Dd2 inh inactive, GASC1 inh inactive, IDH1 R132H inh inactive, T cruzi growth-1 113, T cruzi growth-2 108, T cruzi growth-3 inactive, 3T3 cytotox inactive and NIH3T3 tox 2 36.
OC[C@H]1[C@H](c2ccc(C#Cc3ccccc3)cc2)[C@H]2CN(CC3CCOCC3)CCCCN21 was read as Pf Dd2 inh inactive, GASC1 inh inactive, T cruzi growth-1 102.5, T cruzi growth-2 108.8, T cruzi growth-3 inactive, 3T3 cytotox 75.9 and NIH3T3 tox 2 104.9.
`Cc1ccc(S(=O)(=O)N(C)C[C@@H]2OCCCC[C@H](C)Oc3ccc(NS(=O)(=O)c4ccc(F)cc4)cc3C(=O)N([C@H](C)CO)C[C@H]2C)cc1` gave Pf Dd2 inh inactive, GASC1 inh inactive, IDH1 R132H inh inactive, T cruzi growth-1 107, T cruzi growth-2 107, T cruzi growth-3 inactive, 3T3 cytotox inactive and NIH3T3 tox 2 55.
For C[C@H]1CCCCO[C@@H](CN(C)Cc2ccncc2)[C@@H](C)CN([C@@H](C)CO)C(=O)c2cc(NC(=O)Cc3ccccc3)ccc2O1 the results were Pf Dd2 inh inactive, GASC1 inh inactive, IDH1 R132H inh inactive, T cruzi growth-1 99, T cruzi growth-2 104, T cruzi growth-3 inactive, 3T3 cytotox inactive and NIH3T3 tox 2 inactive.
`CCC(=O)N1C[C@H](O)COC[C@H]2O[C@@H](CC(=O)NCc3ccccc3Cl)CC[C@@H]21` gave Pf Dd2 inh inactive and GASC1 inh inactive.
`O=S(=O)(c1ccccc1)N1CCCCN2[C@@H](CO)[C@H](c3ccc(-c4ccccc4F)cc3)[C@@H]2C1` gave Pf Dd2 inh inactive, GASC1 inh inactive, T cruzi growth-1 105, T cruzi growth-2 104, T cruzi growth-3 inactive, 3T3 cytotox inactive and NIH3T3 tox 2 106.
`CC(C)NC(=O)Nc1ccc2c(c1)CC(=O)N([C@H](C)CO)C[C@H](C)[C@H](CN(C)Cc1ccc(Oc3ccccc3)cc1)O2` gave Pf Dd2 inh inactive, GASC1 inh inactive, IDH1 R132H inh inactive and T cruzi growth-1 inactive.
Screening CNC(=O)C[C@H]1CC[C@H]2[C@@H](COC[C@H](O)CN2C(=O)c2ccccn2)O1 returned Pf Dd2 inh inactive, GASC1 inh inactive and T cruzi growth-1 inactive.
Screening C/C=C/c1ccc([C@H]2[C@@H](CO)N3CCCCN(S(=O)(=O)c4ccc(F)cc4)C[C@H]23)cc1 returned Pf Dd2 inh inactive, GASC1 inh inactive, T cruzi growth-1 inconclusive, T cruzi growth-2 108.0, T cruzi growth-3 inactive, 3T3 cytotox inactive and NIH3T3 tox 2 102.9.
`CC(C)CC#Cc1ccc2c(c1)O[C@@H](CN(C)Cc1cccnc1)[C@@H](C)CN([C@@H](C)CO)S2(=O)=O` gave GASC1 inh inactive, IDH1 R132H inh inactive, T cruzi growth-1 108, T cruzi growth-2 108, T cruzi growth-3 inactive, 3T3 cytotox inactive and NIH3T3 tox 2 107.
CN(C)CCCNC(=O)C[C@@H]1C=C[C@@H](NS(=O)(=O)c2ccccc2)[C@H](CO)O1 was read as Pf Dd2 inh inactive, GASC1 inh inactive, IDH1 R132H inh inactive and T cruzi growth-1 inactive.
For O=S(=O)(c1ccccc1F)N1CCCCN2[C@H](C1)[C@@H](c1ccc(-c3cccnc3)cc1)[C@@H]2CO the results were Pf Dd2 inh inactive, GASC1 inh inactive and T cruzi growth-1 inactive.
Screening C[C@@H]1CCCCO[C@@H](CN(C)C)[C@@H](C)CN([C@H](C)CO)C(=O)c2cc(NC(=O)CCCCCC(=O)Nc3ccccc3N)ccc2O1 returned Pf Dd2 inh inactive and GASC1 inh inactive.
`CC(C)NC(=O)Nc1cccc2c1O[C@H](CN(C)Cc1ccc(Oc3ccccc3)cc1)[C@@H](C)CN([C@@H](C)CO)C2=O` gave Pf Dd2 inh inactive, GASC1 inh inactive, IDH1 R132H inh inactive, T cruzi growth-1 inconclusive, T cruzi growth-2 100, T cruzi growth-3 inactive, 3T3 cytotox inactive and NIH3T3 tox 2 104.

Screens: PubChem BioAssay, Broad Institute
